Source: ChEMBL document CHEMBL4725486, “Effects of C-Terminal B-Chain Modifications in a Relaxin 3 Agonist Analogue” (ACS Med Chem Lett, 2020)

Experiments:
Relaxin-3 receptor 1 [1] = target: T1, Relaxin-3 receptor 1 (Homo sapiens, UniProt Q9NSD7); assay: Displacement of Eu-labeled H3B1-22R from RXFP3 (unknown origin) stably expressed in CHO-K1 cells by competition binding assay; assay type: cell-based
T1 sequence (Q9NSD7 whole entry): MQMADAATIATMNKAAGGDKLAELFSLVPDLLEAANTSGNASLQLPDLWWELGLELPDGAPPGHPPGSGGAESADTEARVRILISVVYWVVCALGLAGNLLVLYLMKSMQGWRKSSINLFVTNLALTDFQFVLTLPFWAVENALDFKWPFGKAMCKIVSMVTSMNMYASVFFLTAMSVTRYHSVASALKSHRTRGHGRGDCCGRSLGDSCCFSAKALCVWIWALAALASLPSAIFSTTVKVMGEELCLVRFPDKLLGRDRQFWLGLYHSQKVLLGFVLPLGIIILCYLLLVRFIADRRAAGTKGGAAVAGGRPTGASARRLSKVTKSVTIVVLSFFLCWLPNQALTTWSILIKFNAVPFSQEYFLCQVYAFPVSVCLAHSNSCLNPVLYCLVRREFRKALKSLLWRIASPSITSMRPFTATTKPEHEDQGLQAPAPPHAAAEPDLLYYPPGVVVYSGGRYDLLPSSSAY
Method in brief: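 Competition binding used europium-labeled H3 B1-22R as the labeled ligand on CHO-RXFP3 cells, with peptides as competitors. pKi values were pooled from 3–4 independent experiments.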

Relaxin-3 receptor 1 [2] = target: T1, Relaxin-3 receptor 1; assay: Agonist activity at RXFP3 (unknown origin) stably expressed in CHO-K1 cells co-transfected with pCRE assessed as inhibition of forskolin-induced cAMP accumulation measured after 6 hrs by beta-galactosidase reporter gene assay; assay type: functional, cell-based
Method in brief: (§1)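 Cells were CHO lines expressing RXFP3 or RXFP4, which couple to Gi/o. Agonist action was read as inhibition of forskolin-stimulated cAMP in a reporter gene assay after 6 h stimulation. pEC50 values were pooled from 3–4 independent experiments.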

Relaxin-3 receptor 2 = Relaxin-3 receptor 2 (Homo sapiens, UniProt Q8TDU9); assay: Agonist activity at RXFP4 (unknown origin) stably expressed in CHO cells co-transfected with pCRE assessed as inhibition of forskolin-induced cAMP accumulation measured after 6 hrs by beta-galactosidase reporter gene assay; assay type: functional, cell-based; method in brief: as §1
Chain of Relaxin-3 receptor 2 (Q8TDU9 whole entry): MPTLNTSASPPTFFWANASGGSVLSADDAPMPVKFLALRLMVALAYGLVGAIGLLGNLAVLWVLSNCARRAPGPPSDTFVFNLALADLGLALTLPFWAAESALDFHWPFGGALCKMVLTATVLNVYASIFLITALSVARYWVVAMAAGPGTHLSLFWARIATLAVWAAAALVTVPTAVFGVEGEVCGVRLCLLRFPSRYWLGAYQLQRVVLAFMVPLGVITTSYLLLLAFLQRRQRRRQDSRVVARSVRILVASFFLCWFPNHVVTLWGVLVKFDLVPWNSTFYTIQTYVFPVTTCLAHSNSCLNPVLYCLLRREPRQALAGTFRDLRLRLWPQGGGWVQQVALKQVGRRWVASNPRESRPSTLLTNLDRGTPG

| Ki (Relaxin-3 receptor 1 [1]) [nM] | EC50 (Relaxin-3 receptor 1 [2]) [nM] | EC50 (Relaxin-3 receptor 2) [nM] | Structure (SMILES) |
| --- | --- | --- | --- |
| 45.7 | 6.17 | 6.92 | CC[C@H](C)[C@@H]1NC(=O)[C@H](CCC(=O)O)NC(=O)[C@H](CO)NC(=O)[C@H](CCCCN)NC(=O)[C@H](CO)NC(=O)[C@H](C)NC(=O)CNC(=O)[C@H](Cc2c[nH]c3ccccc23)NC(=O)[C@H](CCCCN)NC(=O)[C@@H](N)CSSC[C@@H](C(=O)NCC(=O)NCC(=O)N[C@@H](CO)C(=O)N[C@@H](CCCNC(=N)N)C(=O)N[C@@H](Cc2c[nH]c3ccccc23)C(=O)O)NC(=O)[C@H]([C@@H](C)O)NC(=O)[C@H](Cc2ccccc2)NC(=O)[C@H]([C@@H](C)CC)NC(=O)[C@H](C(C)C)NC(=O)[C@H](CCCNC(=N)N)NC(=O)[C@H]([C@@H](C)CC)NC(=O)[C@H](Cc2ccccc2)NC(=O)[C@H](CCC(=O)O)NC(=O)[C@H](CCCNC(=N)N)NC(=O)CNC(=O)[C@@H](NC(=O)[C@H](CC(C)C)NC(=O)[C@H](CCCNC(=N)N)NC(=O)[C@@H](NC(=O)CNC(=O)[C@H](Cc2ccc(O)cc2)NC(=O)[C@@H]2CCCN2C(=O)[C@H](C)NC(=O)[C@H](C)NC(=O)[C@H](CCCNC(=N)N)N[C@@H](Cc2c[nH]c3ccccc23)C(=O)O)C(C)C)CSSC[C@@H](C(=O)O)NC(=O)[C@H](CC(C)C)NC(=O)[C@H](CO)NC(=O)[C@H](CO)NC1=O |
| 191 | 15.8 | 14.5 | CC[C@H](C)[C@@H]1NC(=O)[C@H](CCC(=O)O)NC(=O)[C@H](CO)NC(=O)[C@H](CCCCN)NC(=O)[C@H](CO)NC(=O)[C@H](C)NC(=O)CNC(=O)[C@H](Cc2c[nH]c3ccccc23)NC(=O)[C@H](CCCCN)NC(=O)[C@@H](N)CSSC[C@@H](C(=O)NCC(=O)NCC(=O)N[C@@H](CO)C(=O)N[C@@H](CCCNC(=N)N)C(=O)N[C@@H](Cc2c[nH]c3ccccc23)C(=O)O)NC(=O)[C@H]([C@@H](C)O)NC(=O)[C@H](Cc2ccccc2)NC(=O)[C@H]([C@@H](C)CC)NC(=O)[C@H](C(C)C)NC(=O)[C@H](CCCNC(=N)N)NC(=O)[C@H]([C@@H](C)CC)NC(=O)[C@H](Cc2ccccc2)NC(=O)[C@H](CCC(=O)O)NC(=O)[C@H](CCCNC(=N)N)NC(=O)CNC(=O)[C@@H](NC(=O)[C@H](CC(C)C)NC(=O)[C@H](CCCNC(=N)N)NC(=O)[C@@H](NC(=O)CNC(=O)[C@H](Cc2ccc(O)cc2)NC(=O)[C@@H]2CCCN2C(=O)[C@H](C)NC(=O)[C@H](C)NC(=O)[C@H](CCCNC(=N)N)N[C@@H](Cc2c[nH]c3ccccc23)C(N)=O)C(C)C)CSSC[C@@H](C(=O)O)NC(=O)[C@H](CC(C)C)NC(=O)[C@H](CO)NC(=O)[C@H](CO)NC1=O |

The remaining lines, values behind:

| Structure (SMILES) | Ki (Relaxin-3 receptor 1 [1]) [nM] | EC50 (Relaxin-3 receptor 1 [2]) [nM] | EC50 (Relaxin-3 receptor 2) [nM] |
| --- | --- | --- | --- |
| CC[C@H](C)[C@@H]1NC(=O)[C@H](CCC(=O)O)NC(=O)[C@H](CO)NC(=O)[C@H](CCCCN)NC(=O)[C@H](CO)NC(=O)[C@H](C)NC(=O)CNC(=O)[C@H](Cc2c[nH]c3ccccc23)NC(=O)[C@H](CCCCN)NC(=O)[C@@H](N)CSSC[C@@H](C(=O)NCC(=O)NCC(=O)N[C@@H](CO)C(=O)N[C@@H](CCCNC(=N)N)C(=O)N[C@@H](Cc2c[nH]c3ccccc23)C(=O)O)NC(=O)[C@H]([C@@H](C)O)NC(=O)[C@H](Cc2ccccc2)NC(=O)[C@H]([C@@H](C)CC)NC(=O)[C@H](C(C)C)NC(=O)[C@H](CCCNC(=N)N)NC(=O)[C@H]([C@@H](C)CC)NC(=O)[C@H](Cc2ccccc2)NC(=O)[C@H](CCC(=O)O)NC(=O)[C@H](CCCNC(=N)N)NC(=O)CNC(=O)[C@@H](NC(=O)[C@H](CC(C)C)NC(=O)[C@H](CCCNC(=N)N)NC(=O)[C@@H](NC(=O)CNC(=O)[C@H](Cc2ccc(O)cc2)NC(=O)[C@@H]2CCCN2C(=O)[C@H](C)NC(=O)[C@H](C)NC(=O)[C@H](CCCNC(=N)N)N[C@H](COC(N)=O)Cc2c[nH]c3ccccc23)C(C)C)CSSC[C@@H](C(=O)O)NC(=O)[C@H](CC(C)C)NC(=O)[C@H](CO)NC(=O)[C@H](CO)NC1=O | 110 | 6.17 | 19.5 |
| CC[C@H](C)[C@@H]1NC(=O)[C@H](CCC(=O)O)NC(=O)[C@H](CO)NC(=O)[C@H](CCCCN)NC(=O)[C@H](CO)NC(=O)[C@H](C)NC(=O)CNC(=O)[C@H](Cc2c[nH]c3ccccc23)NC(=O)[C@H](CCCCN)NC(=O)[C@@H](N)CSSC[C@@H](C(=O)NCC(=O)NCC(=O)N[C@@H](CO)C(=O)N[C@@H](CCCNC(=N)N)C(=O)N[C@@H](Cc2c[nH]c3ccccc23)C(=O)O)NC(=O)[C@H]([C@@H](C)O)NC(=O)[C@H](Cc2ccccc2)NC(=O)[C@H]([C@@H](C)CC)NC(=O)[C@H](C(C)C)NC(=O)[C@H](CCCNC(=N)N)NC(=O)[C@H]([C@@H](C)CC)NC(=O)[C@H](Cc2ccccc2)NC(=O)[C@H](CCC(=O)O)NC(=O)[C@H](CCCNC(=N)N)NC(=O)CNC(=O)[C@@H](NC(=O)[C@H](CC(C)C)NC(=O)[C@H](CCCNC(=N)N)NC(=O)[C@@H](NC(=O)CNC(=O)[C@H](Cc2ccc(O)cc2)NC(=O)[C@@H]2CCCN2C(=O)[C@H](C)NC(=O)[C@H](C)NC(=O)[C@H](CCCNC(=N)N)N[C@H](CO)Cc2c[nH]c3ccccc23)C(C)C)CSSC[C@@H](C(=O)O)NC(=O)[C@H](CC(C)C)NC(=O)[C@H](CO)NC(=O)[C@H](CO)NC1=O | 331 | 13.2 | 282 |
| CC[C@H](C)[C@@H]1NC(=O)[C@H](CCC(=O)O)NC(=O)[C@H](CO)NC(=O)[C@H](CCCCN)NC(=O)[C@H](CO)NC(=O)[C@H](C)NC(=O)CNC(=O)[C@H](Cc2c[nH]c3ccccc23)NC(=O)[C@H](CCCCN)NC(=O)[C@@H](N)CSSC[C@@H](C(=O)NCC(=O)NCC(=O)N[C@@H](CO)C(=O)N[C@@H](CCCNC(=N)N)C(=O)N[C@@H](Cc2c[nH]c3ccccc23)C(=O)O)NC(=O)[C@H]([C@@H](C)O)NC(=O)[C@H](Cc2ccccc2)NC(=O)[C@H]([C@@H](C)CC)NC(=O)[C@H](C(C)C)NC(=O)[C@H](CCCNC(=N)N)NC(=O)[C@H]([C@@H](C)CC)NC(=O)[C@H](Cc2ccccc2)NC(=O)[C@H](CCC(=O)O)NC(=O)[C@H](CCCNC(=N)N)NC(=O)CNC(=O)[C@@H](NC(=O)[C@H](CC(C)C)NC(=O)[C@H](CCCNC(=N)N)NC(=O)[C@@H](NC(=O)CNC(=O)[C@H](Cc2ccc(O)cc2)NC(=O)[C@@H]2CCCN2C(=O)[C@H](C)NC(=O)[C@H](C)NC(=O)[C@H](CCCNC(=N)N)N[C@@H](Cc2c[nH]c3ccccc23)C(=O)OC[C@H](NC(C)=O)C(N)=O)C(C)C)CSSC[C@@H](C(=O)O)NC(=O)[C@H](CC(C)C)NC(=O)[C@H](CO)NC(=O)[C@H](CO)NC1=O | 186 | 4.37 | 7.08 |
